According to ChEMBL document CHEMBL5303300, “EUbOPEN Chemogenomics Library - Multiplex” (2023):
Values joined by “and” are separate entries in the source; they are usually repeats but may differ in a detail not shown here. Equal values may be shown once.

Assays:
Type in all cases: toxicity, cell-based
[1] = system: U2OS; assay: Multiplex assay against U2OS; settings: human, number of replicates 2
How it was run: (§1)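 Compound was added to live cells that had been stained at seeding with Hoechst33342, BioTracker Green Microtubule Cytoskeleton Dye, MitoTracker Red and Annexin V Alexa Fluor 680, and imaging followed on a CQ1 microscope at 37°C and 5% CO2. CellPathfinder machine-learning gating divided cells into Hoechst high-intensity objects or normal cells, normal cells into healthy, pyknosed or fragmented nuclei, and pyknosed cells into mitotic or apoptotic. Tubulin, mitochondrial-mass and membrane-permeability phenotypes are per cents of healthy-nucleus cells.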

[2] = system: Fibroblast; assay: Multiplex assay against human fibroblast; settings: number of replicates 2; how it was run: as §1
[3] = system: HEK-293T; assay: Multiplex assay against HEK293T; settings: human, number of replicates 2; how it was run: as §1
[4] = 12 h, 1 µM, compound concentration 1 uM
[5] = 12 h, 10 µM, compound concentration 10 uM
[6] = 24 h, 1 µM, compound concentration 1 uM
[7] = 24 h, 10 µM, compound concentration 10 uM
[8] = 48 h, 1 µM, compound concentration 1 uM
[9] = 48 h, 10 µM, compound concentration 10 uM

## COc1ccc2cc(S(=O)(=O)N[C@H](CC(=O)N[C@H](Cc3ccc(CN4[C@H](C)CCC[C@@H]4C)cc3)C(=O)N(C)C(C)C)c3ccc4c(c3)OCO4)ccc2c1.Cl
[1]; [4]
  Population Apoptotic (%): 20% and 30%
  Population Fragmented Nuclei (%): 8% and 4%
  Population Healthy Nuclei (%): 76% and 85%
  Population Hoechst High Intensity Objects (%): 2% and 0%
  Population Membrane Permeable-Phenotype (%): 11% and 14%
  Population Mitochondria Different-Phenotype (%): 7% and 20%
  Population Mitotic Cells (%): 80% and 69%
  Population Normal (%): 97% and 99%
  Population Pyknosed Nuclei (%): 14% and 10%
  Population Tubulin-Different-Phenotype (%): 30% and 45%
[1]; [5]
  Population Apoptotic (%): 100% and 66%
  Population Healthy Nuclei (%): 50% and 75%
  Population Hoechst High Intensity Objects (%): 3% and 0%
  Population Membrane Permeable-Phenotype (%): 81% and 37%
  Population Mitochondria Different-Phenotype (%): 81% and 58%
  Population Normal (%): 96% and 100%
  Population Pyknosed Nuclei (%): 18% and 21%
  Population Tubulin-Different-Phenotype (%): 93% and 100%
[1]; [6]
  Population Apoptotic (%): 50%
  Population Fragmented Nuclei (%): 5% and 6%
  Population Healthy Nuclei (%): 79% and 73%
  Population Hoechst High Intensity Objects (%): 2% and 0%
  Population Membrane Permeable-Phenotype (%): 3% and 11%
  Population Mitochondria Different-Phenotype (%): 12% and 21%
  Population Mitotic Cells (%): 50% and 49%
  Population Normal (%): 97% and 99%
  Population Pyknosed Nuclei (%): 15% and 19%
  Population Tubulin-Different-Phenotype (%): 32% and 42%
[1]; [7]
  Population Apoptotic (%): 72% and 81%
  Population Fragmented Nuclei (%): 21% and 7%
  Population Healthy Nuclei (%): 43% and 62%
  Population Hoechst High Intensity Objects (%): 3% and 0%
  Population Membrane Permeable-Phenotype (%): 92% and 74%
  Population Mitochondria Different-Phenotype (%): 71% and 61%
  Population Mitotic Cells (%): 27% and 18%
  Population Normal (%): 96% and 100%
  Population Pyknosed Nuclei (%): 34% and 30%
  Population Tubulin-Different-Phenotype (%): 100% and 98%
[1]; [8]
  Population Apoptotic (%): 76% and 84%
  Population Fragmented Nuclei (%): 18% and 7%
  Population Healthy Nuclei (%): 60% and 74%
  Population Hoechst High Intensity Objects (%): 0%
  Population Membrane Permeable-Phenotype (%): 7% and 13%
  Population Mitochondria Different-Phenotype (%): 10% and 18%
  Population Mitotic Cells (%): 23% and 15%
  Population Normal (%): 100% and 99%
  Population Pyknosed Nuclei (%): 20% and 17%
  Population Tubulin-Different-Phenotype (%): 25% and 32%
[1]; [9]
  Population Apoptotic (%): 100% and 95%
  Population Healthy Nuclei (%): 22% and 42%
  Population Hoechst High Intensity Objects (%): 0%
  Population Membrane Permeable-Phenotype (%): 83% and 85%
  Population Mitochondria Different-Phenotype (%): 50% and 70%
  Population Mitotic Cells (%): 0% and 4%
  Population Normal (%): 100%
  Population Pyknosed Nuclei (%): 40% and 51%
  Population Tubulin-Different-Phenotype (%): 83% and 99%
[2]; [4]
  Population Apoptotic (%): 31% and 54%
  Population Fragmented Nuclei (%): 17% and 21%
  Population Healthy Nuclei (%): 61% and 62%
  Population Hoechst High Intensity Objects (%): 0%
  Population Membrane Permeable-Phenotype (%): 6% and 11%
  Population Mitochondria Different-Phenotype (%): 2% and 1%
  Population Mitotic Cells (%): 68% and 45%
  Population Normal (%): 100%
  Population Pyknosed Nuclei (%): 20% and 16%
  Population Tubulin-Different-Phenotype (%): 66% and 52%
  Total Cell Count: 155 and 275
[2]; [5]
  Population Apoptotic (%): 57% and 44%
  Population Fragmented Nuclei (%): 26% and 14%
  Population Healthy Nuclei (%): 52% and 66%
  Population Hoechst High Intensity Objects (%): 0%
  Population Membrane Permeable-Phenotype (%): 20% and 17%
  Population Mitochondria Different-Phenotype (%): 21% and 16%
  Population Mitotic Cells (%): 42% and 55%
  Population Normal (%): 99%
  Population Pyknosed Nuclei (%): 20% and 19%
  Population Tubulin-Different-Phenotype (%): 97% and 84%
  Total Cell Count: 160 and 258
[2]; [6]
  Population Apoptotic (%): 43% and 66%
  Population Fragmented Nuclei (%): 25% and 28%
  Population Healthy Nuclei (%): 61% and 59%
  Population Hoechst High Intensity Objects (%): 0%
  Population Membrane Permeable-Phenotype (%): 0% and 5%
  Population Mitochondria Different-Phenotype (%): 12% and 10%
  Population Mitotic Cells (%): 56% and 33%
  Population Normal (%): 100%
  Population Pyknosed Nuclei (%): 13% and 12%
  Population Tubulin-Different-Phenotype (%): 64% and 56%
  Total Cell Count: 171 and 286
[2]; [7]
  Population Apoptotic (%): 80%
  Population Fragmented Nuclei (%): 20% and 16%
  Population Healthy Nuclei (%): 56% and 57%
  Population Hoechst High Intensity Objects (%): 1% and 0%
  Population Membrane Permeable-Phenotype (%): 14% and 7%
  Population Mitochondria Different-Phenotype (%): 42% and 56%
  Population Mitotic Cells (%): 19% and 20%
  Population Normal (%): 98% and 99%
  Population Pyknosed Nuclei (%): 23% and 25%
  Population Tubulin-Different-Phenotype (%): 93% and 92%
  Total Cell Count: 159 and 220
[2]; [8]
  Population Apoptotic (%): 77% and 72%
  Population Fragmented Nuclei (%): 36% and 29%
  Population Healthy Nuclei (%): 53% and 64%
  Population Hoechst High Intensity Objects (%): 0%
  Population Membrane Permeable-Phenotype (%): 2% and 3%
  Population Mitochondria Different-Phenotype (%): 9% and 7%
  Population Mitotic Cells (%): 22% and 27%
  Population Normal (%): 99% and 100%
  Population Pyknosed Nuclei (%): 9% and 5%
  Population Tubulin-Different-Phenotype (%): 28% and 50%
  Total Cell Count: 326 and 194
[2]; [9]
  Population Apoptotic (%): 88% and 86%
  Population Fragmented Nuclei (%): 24% and 18%
  Population Healthy Nuclei (%): 62% and 65%
  Population Hoechst High Intensity Objects (%): 5% and 9%
  Population Membrane Permeable-Phenotype (%): 8% and 10%
  Population Mitochondria Different-Phenotype (%): 46% and 55%
  Population Mitotic Cells (%): 11% and 13%
  Population Normal (%): 94% and 90%
  Population Pyknosed Nuclei (%): 12% and 15%
  Population Tubulin-Different-Phenotype (%): 87% and 83%
  Total Cell Count: 138 and 202
[3]; [4]
  Population Apoptotic (%): 40% and 62%
  Population Fragmented Nuclei (%): 2% and 1%
  Population Healthy Nuclei (%): 85% and 84%
  Population Hoechst High Intensity Objects (%): 5% and 6%
  Population Membrane Permeable-Phenotype (%): 5%
  Population Mitochondria Different-Phenotype (%): 29% and 26%
  Population Mitotic Cells (%): 59% and 37%
  Population Normal (%): 94% and 93%
  Population Pyknosed Nuclei (%): 11% and 13%
  Population Tubulin-Different-Phenotype (%): 86% and 85%
  Total Cell Count: 531 and 472
[3]; [5]
  Population Apoptotic (%): 76% and 70%
  Population Fragmented Nuclei (%): 1% and 3%
  Population Healthy Nuclei (%): 82% and 83%
  Population Hoechst High Intensity Objects (%): 10% and 9%
  Population Membrane Permeable-Phenotype (%): 1% and 4%
  Population Mitochondria Different-Phenotype (%): 82% and 70%
  Population Mitotic Cells (%): 23% and 29%
  Population Normal (%): 89% and 90%
  Population Pyknosed Nuclei (%): 15% and 12%
  Population Tubulin-Different-Phenotype (%): 85% and 82%
  Total Cell Count: 395 and 352
[3]; [6]
  Population Apoptotic (%): 52% and 56%
  Population Fragmented Nuclei (%): 5%
  Population Healthy Nuclei (%): 86% and 83%
  Population Hoechst High Intensity Objects (%): 6% and 9%
  Population Membrane Permeable-Phenotype (%): 4%
  Population Mitochondria Different-Phenotype (%): 19% and 22%
  Population Mitotic Cells (%): 47% and 43%
  Population Normal (%): 93% and 90%
  Population Pyknosed Nuclei (%): 7% and 10%
  Population Tubulin-Different-Phenotype (%): 74% and 73%
  Total Cell Count: 766 and 588
[3]; [7]
  Population Apoptotic (%): 80% and 69%
  Population Fragmented Nuclei (%): 2% and 5%
  Population Healthy Nuclei (%): 76% and 75%
  Population Hoechst High Intensity Objects (%): 10% and 15%
  Population Membrane Permeable-Phenotype (%): 1% and 2%
  Population Mitochondria Different-Phenotype (%): 88% and 86%
  Population Mitotic Cells (%): 19% and 30%
  Population Normal (%): 89% and 84%
  Population Pyknosed Nuclei (%): 20% and 19%
  Population Tubulin-Different-Phenotype (%): 78% and 75%
  Total Cell Count: 417 and 393
[3]; [8]
  Population Apoptotic (%): 18% and 44%
  Population Fragmented Nuclei (%): 10% and 8%
  Population Healthy Nuclei (%): 84% and 85%
  Population Hoechst High Intensity Objects (%): 8% and 9%
  Population Membrane Permeable-Phenotype (%): 6% and 3%
  Population Mitochondria Different-Phenotype (%): 5% and 4%
  Population Mitotic Cells (%): 81% and 55%
  Population Normal (%): 91% and 90%
  Population Pyknosed Nuclei (%): 4% and 6%
  Population Tubulin-Different-Phenotype (%): 44% and 41%
  Total Cell Count: 1592 and 1105
[3]; [9]
  Population Apoptotic (%): 88% and 78%
  Population Fragmented Nuclei (%): 6% and 9%
  Population Healthy Nuclei (%): 81% and 80%
  Population Hoechst High Intensity Objects (%): 14% and 17%
  Population Membrane Permeable-Phenotype (%): 2% and 3%
  Population Mitochondria Different-Phenotype (%): 78% and 79%
  Population Mitotic Cells (%): 12% and 21%
  Population Normal (%): 85% and 82%
  Population Pyknosed Nuclei (%): 11% and 10%
  Population Tubulin-Different-Phenotype (%): 84% and 87%
  Total Cell Count: 498 and 427
